Data: ChEMBL document CHEMBL4699644, “Discovery of a potent dual inhibitor of wild-type and mutant respiratory syncytial virus fusion proteins through the modulation of atropisomer interconversion properties” (Bioorg Med Chem, 2020)

Legend:
CYP3A = assay: Inhibition of human liver microsomes CYP3A at 10 uM using testosterone as substrate in presence of NADPH preincubated for 30 mins followed by substrate addition and measured after 10 mins by LC/MS analysis; format: ADME, Microsome; details: probe testosterone, time 40 min
Summary of the method: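 Compound preincubated 0 or 30 min at 37 °C with human liver microsomes (0.5 mg protein/mL) in sodium–potassium phosphate buffer pH 7.4 with NADPH-regenerating system. Then diluted 10-fold into secondary buffer with testosterone 250 μM plus NADPH-regenerating system and incubated 10 min. Stopped with acetonitrile containing internal standard, centrifuged, LC-MS/MS. Value is the difference in % inhibition between 0- and 30-min preincubation.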

[1] = Protein binding in human plasma at 1 ug/ml incubated for 4 hrs by LC-MS analysis; format: ADME, cell-free; details: at 1 µg/mL, read-out: PPB (converted)
Summary of the method: (§1)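 Equilibrium dialysis with 12–14 kDa cutoff membrane. Compound dissolved in DMSO and spiked into blank plasma at 1 μg/mL final. Plasma dialysed against phosphate buffer pH 7.4 at 37 °C, 5% CO2, 4 h. Compound in plasma and buffer measured by LC-MS/MS and % bound calculated.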

[2] = Protein binding in mouse plasma at 1 ug/ml incubated for 4 hrs by LC-MS analysis; format: ADME, cell-free; details: at 1 µg/mL, read-out: PPB (converted); summary of the method: as §1
[3] = Permeability of compound incubated for 4 hrs by PAMPA assay; format: ADME; details: read-out: permeability
Summary of the method: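 Artificial membrane permeation run 4 h at room temperature and quantified by UV plate reader. Apparent permeability calculated at pH 6.2.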

Structure (SMILES)	inhibition at 10 min, 10 µM (CYP3A) [%]	fraction unbound at 4 h, 1 ug/ml [1]	fraction unbound at 4 h, 1 ug/ml [2]	Papp at 4 h [3] [×10⁻⁶ cm/s]
CN1CCNC(=O)COc2ccc(Cl)cc2C(=O)N2CCCC[C@H]2c2cc3nc([C@H]4C[C@H](O)C4)cc1n3n2	-1.4	0.093	0.145	–
CN1CCNC(=O)COc2ccc(F)cc2C(=O)N2CCCC[C@H]2c2cc3nc(N4CC(N)C4)cc1n3n2	–	–	–	3.3
CN1CCNC(=O)COc2ccc(F)cc2C(=O)N2CCCC[C@H]2c2cc3nc([C@H]4C[C@H](O)C4)cc1n3n2	0.4	–	–	27
CN1CCNC(=O)COc2ccc(F)cc2C(=O)N2CCCC[C@H]2c2cc3nc(N4CC(O)C4)cc1n3n2	–	–	–	8
CN1CCNC(=O)COc2ccc(Cl)cc2C(=O)N2CCCCC2c2cc3nc(N4CCC4)cc1n3n2 (stereo unspecified)	-2.9	–	–	–
CN1CCNC(=O)COc2ccc(F)cc2C(=O)N2CCCC[C@H]2c2cc3nc(N4CCC4)cc1n3n2	-4.7	0.13	0.02	80
CN1CCNC(=O)COc2ccc(F)cc2C(=O)N2CCCC[C@H]2c2cc3nc([C@H]4C[C@@H](O)C4)cc1n3n2	–	–	–	28
Cc1ccc2c(c1)C(=O)N1CCCCC1c1cc3nc(N4CCC4)cc(n3n1)N(C)CCNC(=O)CO2 (stereo unspecified)	60.1	0.064	0.031	–
CNC1CN(c2cc3n4nc(cc4n2)[C@@H]2CCCCN2C(=O)c2cc(F)ccc2OCC(=O)NCCN3C)C1	–	–	–	5.9
Cc1ccc2c(c1)C(=O)N1CCCC[C@H]1c1cc3nc([C@H]4C[C@H](O)C4)cc(n3n1)N(C)CCNC(=O)CO2	57	0.112	0.222	–
CN1CCNC(=O)COc2ccc(F)cc2C(=O)N2CCCC[C@H]2c2cc3nc(N4CC[C@H](N)C4)cc1n3n2	–	–	–	0.3
